The test system of series [1] is Liver microsomes. Description: Metabolic stability in rat hepatocyte microsomes. It is filed as ADME, Microsome.
For series [2], the target named is T1, Peroxisome proliferator-activated receptor alpha (Homo sapiens, UniProt Q07869).
T1 sequence (Q07869 whole entry): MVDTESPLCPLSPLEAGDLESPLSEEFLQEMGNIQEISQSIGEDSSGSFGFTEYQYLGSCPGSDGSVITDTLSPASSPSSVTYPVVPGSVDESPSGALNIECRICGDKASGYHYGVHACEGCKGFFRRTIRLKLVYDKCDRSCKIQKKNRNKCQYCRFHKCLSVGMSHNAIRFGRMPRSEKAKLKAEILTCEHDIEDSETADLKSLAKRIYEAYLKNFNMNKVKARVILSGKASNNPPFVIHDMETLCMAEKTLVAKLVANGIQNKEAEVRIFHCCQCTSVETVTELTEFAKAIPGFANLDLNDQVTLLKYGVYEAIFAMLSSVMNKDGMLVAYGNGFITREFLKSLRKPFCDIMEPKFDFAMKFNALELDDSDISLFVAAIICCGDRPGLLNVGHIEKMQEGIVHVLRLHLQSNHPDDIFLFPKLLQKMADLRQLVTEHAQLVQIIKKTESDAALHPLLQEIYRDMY
In words: Agonist activity at human PPARalpha by Gal4 transactivation assay. It is filed as functional.

Series [3] concerns the target T2, Peroxisome proliferator-activated receptor alpha (Homo sapiens) (UniProt Q07869).
T2 sequence (whole entry): T1 sequence (Q07869 whole entry)
Description: Agonist activity at human PPARalpha at transactivation EC50 by Gal4 transactivation assay relative to at 10 uM WY-14643.

The target in series [4] is T3, Peroxisome proliferator-activated receptor gamma (Homo sapiens, UniProt P37231).
T3 sequence (P37231 whole entry): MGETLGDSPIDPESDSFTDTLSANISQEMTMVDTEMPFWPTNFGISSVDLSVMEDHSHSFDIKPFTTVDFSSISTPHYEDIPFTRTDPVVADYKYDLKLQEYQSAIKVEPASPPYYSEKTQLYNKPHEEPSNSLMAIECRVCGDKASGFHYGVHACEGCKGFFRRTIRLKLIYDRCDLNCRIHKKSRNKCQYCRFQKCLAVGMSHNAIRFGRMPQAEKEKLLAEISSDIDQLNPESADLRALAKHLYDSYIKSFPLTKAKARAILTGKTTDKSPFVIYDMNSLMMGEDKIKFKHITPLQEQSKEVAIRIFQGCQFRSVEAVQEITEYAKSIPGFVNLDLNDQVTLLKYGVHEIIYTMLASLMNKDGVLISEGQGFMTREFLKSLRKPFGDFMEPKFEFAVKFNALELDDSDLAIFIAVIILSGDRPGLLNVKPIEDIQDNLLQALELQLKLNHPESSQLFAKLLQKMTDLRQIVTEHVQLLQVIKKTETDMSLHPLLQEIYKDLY
Description: Displacement of [3H]rosiglitazone from human PPARgamma receptor. A general note: Loss of bound radioactivity is the signal in a displacement assay; it reports binding, not function.

A further series has as its system Caco-2. In words: Absorption in human Caco-2 cells. It counts as ADME, cell-based. Set-up: concentration or dose not given beside the values.
For series [5], the target named is T3, Peroxisome proliferator-activated receptor gamma. In words: Agonist activity at human PPARgamma by Gal4 transactivation assay. It is filed as functional.
Series [6] has as its system Liver microsomes. Description: Metabolic stability in human hepatocyte microsomes. It is filed as ADME, Microsome.
For series [7], the system named is Mus musculus. In words: Effect on bodyweight in po dosed C57BL/6J ob/ob mouse assessed as body weight gain relative to untreated control. It counts as functional. In a few lines:
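Male C57BL/6J ob/ob mice (n = 8–12 per dose) were randomized on glycemia and gavaged with 3 mg/kg daily for four days, between 3 and 5 pm, as a suspension in 1% hydroxyethyl cellulose (2.5 ml/kg). Body weight gain was each mouse's end-of-study minus starting weight. Groups were compared with control by ANOVA and one-tailed Dunnett's test.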

For series [8], the system named is Mus musculus. Description: Glucose lowering effect in po dosed C57BL/6J ob/ob mouse assessed as insulin level relative to untreated control. It is filed as functional. In outline:
(§1)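 Male C57BL/6J ob/ob mice (n = 8–12 per dose) were gavaged with 3 mg/kg daily for four days in 1% hydroxyethyl cellulose (2.5 ml/kg). On day five, heparinized retro-orbital plasma was collected under CO₂ anaesthesia. Plasma level was expressed as percent change from the mean of vehicle-treated mice. Groups were compared by ANOVA and one-tailed Dunnett's test.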

The test system of series [9] is Mus musculus. In words: Lipid lowering effect in po dosed C57BL/6J ob/ob mouse assessed as triglyceride level relative to untreated control. It is filed as functional. In outline:
as §1

One may read the EC50 as the midpoint of the concentration-response curve. The term Ki denotes a dissociation constant, usually derived from enzyme kinetics or from competition with a known ligand. Take `C=CCO/N=C(\c1ccccc1)c1ccc2c(c1)C(C)(C)CCN2CCOc1ccc(C[C@H](OCC)C(=O)O)cc1`: the Stability in the series on Liver microsomes [1] was 20%; in the series with Liver microsomes [6], 47%. The results for the EC50 in series [2] (read-out: EC50) and in [5] (read-out: EC50) were 73 nM and 13 nM, respectively. The figures for the Activity (in series [3]; in the series with Caco-2) were 152% and 95%, respectively. The affinity in series [4], expressed as Ki, was 54.2 nM.

Consider `CCO[C@@H](Cc1ccc(OCCN2CCC(C)(C)c3cc(/C(=N/OCC4CC4)c4ccccc4)ccc32)cc1)C(=O)O`, for which the figures for the Stability in the series on Liver microsomes [1] and with Liver microsomes [6] were 32% and 84%, respectively. The Activity in the series on Mus musculus [7] is 107%; in [3], 145%; in the series with Mus musculus [8] it was -2%; with Caco-2, 93%; with Mus musculus [9], -2%. In addition, the values for the EC50 in [2] (read-out: EC50) and in [5] (read-out: EC50) were 9 nM and 7.52 nM, respectively. This compound also returned a Ki in series [4] of 254 nM.

`CO/N=C(\c1ccccc1)c1ccc2c(c1)C(C)(C)CCN2CCOc1ccc(C[C@H](OC(C)=O)C(=O)O)cc1`: the EC50 result in series [2] and in series [5] was “Not Active” in each case. In series [4], the Ki is more than 10000 nM.

Turning to `CCO[C@@H](Cc1ccc(OCCN2CCC(C)(C)c3cc(/C(=N/OCc4ccccc4)c4ccccc4)ccc32)cc1)C(=O)O`, the Stability was 35% with Liver microsomes [1] and 59% in the series on Liver microsomes [6]. Also, the Activity in the series on Mus musculus [7] was 0.23%; in series [3], 137%; in the series with Mus musculus [8], 51%; in the series with Caco-2, 90%; in the series on Mus musculus [9] it was -27%. In addition, the EC50 in [2] (read-out: EC50) is 34 nM; in [5] (read-out: EC50), 7 nM. This compound also came in with a Ki in [4] of 18.4 nM.

With `CO/N=C(\c1ccccc1)c1ccc2c(c1)C(C)(C)CCN2CCOc1ccc(C[C@H](Nc2ccccc2C(=O)c2ccccc2)C(=O)O)cc1`, the figures for the EC50 in series [2] (read-out: EC50) and in series [5] (read-out: EC50) were 10000 nM and 14 nM, respectively. For the same compound, the results for the Activity (in [3]; with Caco-2) were 11% and 22%, respectively. The compound further displayed a Ki in [4] of 54 nM.

As to `CCO[C@@H](Cc1ccc(OCCc2ccc(OS(C)(=O)=O)cc2)cc1)C(=O)O` [TESAGLITAZAR], the Stability in the series with Liver microsomes [1] came out at 97%; with Liver microsomes [6] it was 100%. In addition, the Activity with Mus musculus [7] is recorded as 1.9%; with Mus musculus [8], -94%; in the series on Caco-2 it was 78%; in the series on Mus musculus [9], -60%.

As for `CN(CCOc1ccc(CC2SC(=O)NC2=O)cc1)c1ccccn1` (stereo unspecified) [ROSIGLITAZONE], the figures for the Stability with Liver microsomes [1] and in the series on Liver microsomes [6] were 45% and 21%, respectively. Moreover, the Activity in the series on Mus musculus [7] is 0.56%; in the series with Mus musculus [8], -55%; with Caco-2 it was 100%; with Mus musculus [9], -56%.

Regarding `CCO[C@@H](Cc1ccc(OCCN2CCC(C)(C)c3cc(/C(=N/OC)c4ccccc4)ccc32)cc1)C(=O)O`, the Stability with Liver microsomes [1] and in the series with Liver microsomes [6] was 0% throughout. Besides, the Activity with Mus musculus [7] was -33%; in the series with Mus musculus [8], -20%; in the series on Caco-2 it was 100%; with Mus musculus [9], -5%.

Consider `CO/N=C(\c1ccccc1)c1ccc2c(c1)C(C)(C)CCN2CCOc1ccc(C[C@H](OCC(F)(F)F)C(=O)O)cc1`, for which the Stability worked out at 18% in the series with Liver microsomes [1] and 27% in the series on Liver microsomes [6]. In addition, the Activity in the series on Mus musculus [7] is 304%; in series [3], 50%; in the series on Mus musculus [8] it was -17%; in the series on Caco-2 it was 100%; in the series on Mus musculus [9], 9%. Moreover, the EC50 was 1000 nM in series [2] (read-out: EC50) and 125 nM in [5] (read-out: EC50). In series [4], this compound had a Ki of 33 nM.

For `CCOC(=O)N(CC(=O)O)Cc1ccc(OCCN2CCC(C)(C)c3cc(/C(=N/OC)c4ccccc4)ccc32)cc1`, the EC50 result in series [2] is “Not Active”; in series [5] (read-out: EC50) it was 10000 nM. In series [4], the Ki is more than 10000 nM.

For the origin of these results see ChEMBL document CHEMBL1151889, “4,4-Dimethyl-1,2,3,4-tetrahydroquinoline-based PPARalpha/gamma agonists. Part. II: Synthesis and pharmacological evaluation of oxime and acidic head group structural variations” (Bioorg Med Chem Lett, 2009).
